High-throughput results: PubChem, several laboratories
NadD block – blocks S. aureus nicotinate mononucleotide adenylyltransferase; inhibition, % at 20 µM; purified NadD enzyme, colorimetric absorbance read-out; actives 0.78% (n = 360,000); in the data active = inhibition above about 26%
VIM-2 inhibitor – blocks Pseudomonas aeruginosa VIM-2 metallo-beta-lactamase; purified VIM-2, nitrocefin hydrolysis, epi-absorbance fluorescence; inhibition, % at 5.6 µM; actives 0.89% (n = 290,000); AID 1527;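 active = inhibition above the mean of all tested compounds plus 3 SD, cutoff set per screening run, cut at about 7.5% in these data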;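 also: red hydrolysis product quenches plate fluorescence so inhibitors raise well fluorescence; 0% = enzyme with DMSO and 100% = DMSO without enzyme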
HCV core dimer – HCV core protein dimerization inhibition. AID 1899. TR-FRET GST/Flag-core106 dimerization, 1536-well. actives 0.33% (n = 300,000). inhibition, % at 5 µM;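 active = inhibition above the mean of all tested compounds plus 3 SD, set per screening campaign, cut at about 45% in these data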
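Assay system – GST-tagged and Flag-tagged HCV core protein residues 1-106 · Quantity – core106 proteins, GST 13.5 nM and Flag 17 nM · Benchmarks – unlabelled core106 and no-GST-core106 wells · Read-out basis – percent inhibition of core106 dimerization signal · Detection – time-resolved FRET, ex 340 nm, em 617 and 671 nm · Schedule – 4 h at 22.5 °C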
IMP-1 inh – inhibitors of Pseudomonas aeruginosa IMP-1 metallo-beta-lactamase | purified IMP-1, nitrocefin hydrolysis, epi-absorbance fluorescence | inhibition, % at 5.6 µM | actives 0.45% (n = 290,000) | AID 1556;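 active = inhibition above the mean plus 3 SD of all compounds in the same screening run, cut at about 4.5% in these data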;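 also: 0% = IMP-1 with DMSO and 100% = DMSO wells lacking enzyme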
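System: Purified IMP-1 | Read-out basis: Percent enzyme inhibition | Controls: IMP-1 with DMSO as 0%, enzyme-free DMSO as 100% | Replicates: One well per compound | Doses: 5.6 µM nominal single concentration | Detection: Epi-absorbance fluorescence, 480 nm excitation, 530 nm emission | Incubation: 25 °C, 15 min preincubation, 25 min reaction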
Numbers without * were called inactive; / = no result shown. Only some compounds are listed: those with a hit (about 1.9% of all), similar ones and a draw of the others.

SMILES | NadD block | VIM-2 inhibitor | HCV core dimer | IMP-1 inh
Cc1ccc(Oc2nc(CN3CCOCC3)nc3sc4c(c23)CCC(C)C4)cc1 (stereo not drawn) | 3.3 | -1.6 | -8.1 | -2.8
Cc1ccc(N2C(=O)c3cccc4c(N)ccc(c34)C2=O)c2cccnc12 | 2.1 | 4.8 | -4.1 | 5.7*
Cc1cc(C)n2nc(SCc3cc(=O)oc4cc(O)ccc34)nc2n1 | / | 0.3 | 73.9* | -3.5
COc1ccccc1NC(=O)C1=C(C)NC(SCC(=O)c2ccccc2)=C(C#N)C1c1ccco1 (stereo not drawn) | 36.5* | 0.2 | / | -5.7
O=C(CCCN1C(=O)/C(=C/c2ccccc2)SC1=S)NCCCn1ccnc1 | 6.6 | 0.1 | -0.1 | -0.6
CCn1c(CC(=O)Nc2ccccc2F)nnc1SCC(=O)NC1CCCC1 | -2.1 | 0.5 | -7.7 | 1.0
COc1ccccc1C(=O)Nc1sc2c(c1C(=O)NCc1ccco1)CCCC2 | 8.8 | -2.7 | 53.1* | 2.7
CC(=O)Nc1ccc(NC(=O)Cc2ccc(S(=O)(=O)N3CCCCC3)s2)cc1 | 2.5 | -3.3 | 59.6* | 1.6
N=C1/C(=C/c2ccc(OCc3ccccc3F)cc2)C(=O)N=C2SC(CC(=O)N3CCOCC3)=NN12 | 33.2* | -1.9 | 4.1 | -0.1
COc1ccc2cc3c(N)nn(C(=O)c4cccc([N+](=O)[O-])c4)c3nc2c1 | 16.4 | -1.4 | 58.3* | -3.9
COc1ccc(OC)c(Nc2c3ccccc3nc3ccccc23)c1 | -3.4 | 11.2* | -4.4 | -3.9
COc1ccc2ccccc2c1C(=O)/C=C\c1ccoc1 | -0.4 | -1.6 | 21.4 | 6.6*
COc1ccc(COc2cc(-c3cccc(OC)c3)nc3ccc(NC(=O)c4ccc(N(C)C)cc4)cc23)cc1 | 26.7 | -3.5 | 8.0 | -5.2
CCN1CCN(CC(=O)Nc2c(OC)cccc2OC)CC1 | -4.6 | -2.8 | 11.2 | 5.5*
CC(C)(C)C1CCC2(CC1)Nc1cccc3cccc(c13)N2 | 5.6 | -2.8 | 69.7* | -3.5
COC(=O)CSc1nc(N)c2c3c(sc2n1)C(c1ccccc1)SC(c1ccccc1)C3 (stereo not drawn) | 49.7* | 1.7 | 31.2 | 2.7
S=c1[nH]nc(-c2ccncc2)n1Cc1ccco1 | -0.8 | -1.2 | -1.0 | -4.5
Cc1nnnn1CC(=O)Nc1ccccc1[N+](=O)[O-] | 2.6 | -2.4 | -4.8 | -2.3
O=C(CCCN1C(=O)/C(=C/c2cccc(Br)c2)SC1=S)NCCCN1CCOCC1 | -5.3 | 2.5 | -2.5 | -1.9
O=C(CCS(=O)(=O)c1ccc(Br)cc1)NCc1ccc(F)cc1 | -10.0 | -2.2 | -120.9 | 28.0*
O=C(CCC(=O)N1CCN(c2ccccn2)CC1)Nc1nnc(C(F)(F)F)s1 | -3.6 | -3.7 | 2.1 | -2.2
COc1cccc2sc(Nc3nc(-c4ccccn4)cs3)nc12 | 34.8* | -5.3 | 20.4 | -3.1
COc1ccccc1C(=O)NC1CC(C)(C)NC(C)(C)C1 | 8.0 | -1.1 | 9.1 | -0.8
CC1(C)CC(NC(=O)C2CCN(S(=O)(=O)c3cccc(C(F)(F)F)c3)CC2)CC(C)(C)N1 | -9.5 | / | / | /
O=C(N/N=C/c1cc(Br)cc([N+](=O)[O-])c1O)c1ccc(NC(=O)c2ccc(F)cc2)cc1 | 53.9* | -2.7 | -0.1 | -6.8
SMILES | NadD block | VIM-2 inhibitor | HCV core dimer | IMP-1 inh
Cc1sc(NC(=O)CN2CCCC2)nc1-c1ccc2c(c1)CCN2C(=O)c1cccc(F)c1 | 16.4 | -1.3 | 9.2 | -0.6
CN1CCN(CC(=O)n2c3c(c4ccccc42)CCCC3)CC1 | -5.4 | 9.9* | 4.3 | 2.1
CC(C)C1OC2c3cccc4cccc(c34)C2N1c1ccccc1 (stereo not drawn) | 0.2 | 2.5 | -1.6 | 4.6*
CCC(=O)Nc1nc2ccc(NC(C)=O)cc2s1 | -0.3 | -2.2 | -0.8 | 6.2*
O=C(CSc1ccc2c(c1)OCCO2)Nc1ccc(N2CCOCC2)cc1 | 0.2 | -2.8 | -1.4 | -2.8
CCC(=O)c1ccc(OCC(=O)OCC(=O)N2c3ccccc3CC2C)cc1 (stereo not drawn) | -7.2 | / | 2.4 | /
